Results from ChEMBL document CHEMBL1156797, “Synthesis and antiplasmodial activity of new indolone N-oxide derivatives” (J Med Chem, 2010).

Experiments:
[1] = Cytotoxicity against human MCF7 cells after 48 hrs by MTT assay; type: cell-based
[2] = test system: Plasmodium falciparum; assay: Resistance index, ratio of IC50 for chloroquine-resistant Plasmodium falciparum K1 to IC50 for drug-sensitive Plasmodium falciparum 3D7; type: functional
[3] = test system: Plasmodium falciparum; assay: Antimalarial activity against drug-sensitive Plasmodium falciparum 3D7 assessed as [3H]hypoxanthine incorporation by scintillation counting; type: functional, organism-based
[4] = test system: Plasmodium falciparum; assay: Antimalarial activity against chloroquine-resistant Plasmodium falciparum FcB1 assessed as [3H]hypoxanthine incorporation after 48 hrs by beta-counter; type: functional, organism-based; details: FcB1/Columbia
Summary of the method: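 Primary assay (Toulouse) on FcB1 cultured in RPMI with 25 mM HEPES and 10% human serum, O RBCs. Serial dilutions in triplicate, 2% parasitaemia, 2% haematocrit, 48 h at 37 °C, 5% CO2. [3H]-hypoxanthine added at 24 h, freeze-thaw harvest, β-counting. IC50 by linear regression on the linear segment of the semilog inhibition curve. Three independent repeats.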

[5] = Selectivity index, ratio of CC50 for human MCF7 cells to IC50 for chloroquine-resistant Plasmodium falciparum FcB1; type: functional
Summary of the method: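 XTT 0.5 mg/mL added for 180 min, formazan read at 450 nm, value taken from dose–response curves, two experiments in triplicate. This CC50 is divided by the FcB1 IC50 to give the index.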

[6] = test system: Plasmodium falciparum; assay: Antimalarial activity against Plasmodium falciparum K1 assessed as [3H]hypoxanthine incorporation by scintillation counting; type: functional, organism-based
[7] = test system: Plasmodium falciparum; assay: Resistance index, ratio of IC50 for chloroquine-resistant Plasmodium falciparum FcB1 to IC50 for drug-sensitive Plasmodium falciparum 3D7; type: functional
[8] = Selectivity index, ratio of CC50 for human KB cells to IC50 for drug-sensitive Plasmodium falciparum 3D7; type: functional
Summary of the method: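 The 3D7 value came from [3H]hypoxanthine incorporation: synchronized culture at 0.5% parasitaemia, 2.5% hematocrit, Albumax-supplemented medium, 2-fold dilutions from 100 to 0.05 μM in triplicate, label added at 24 h and harvested at 48 h.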

[9] = Cytotoxicity against human KB cells after 72 hrs by alamar blue assay; type: cell-based
Summary of the method: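 KB cells were seeded at 4×10^4 cells/mL in RPMI 1640 with 10% heat-inactivated FCS and left 24 h at 37 °C, 5% CO2. A dilution series was added in triplicate for 72 h, then AlamarBlue for 2–4 h. Fluorescence was read at ex 530/em 585 nm, with podophyllotoxin as positive control and values from curve fitting.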

| SMILES | CC50 at 48 h [1] | Ratio IC50 [2] | IC50 [3] | IC50 [4] | Ratio CC50/IC50 [5] | IC50 [6] | Ratio IC50 [7] | Ratio CC50/IC50 [8] | CC50 at 72 h [9] |
| --- | --- | --- | --- | --- | --- | --- | --- | --- | --- |
| O=C1C(c2ccc(Oc3ccccc3)cc2)=[N+]([O-])c2ccccc21 | 11.1 µM | 0.4 | 148 nM | 264 nM | 42 | 60 nM | 1.8 |  |  |
| COc1ccc2c(c1)C(=O)C(c1ccccc1)=[N+]2[O-] | 13.4 µM |  |  | 184 nM | 73 |  |  |  |  |
| O=C1C(c2ccc(C(F)(F)F)cc2)=[N+]([O-])c2ccccc21 | 34.3 µM |  |  | 1170 nM | 29 |  |  |  |  |
| COc1ccc2c(c1)C(=O)C(c1ccc(Oc3ccccc3)cc1)=[N+]2[O-] | 7.7 µM | <0.04 | 37 nM | 193 nM | 40 | < 1.5 nM | 5.2 | 151 | 5.6 µM |
| CCCC1=[N+]([O-])c2ccccc2C1=O | 26.4 µM |  |  | 12200 nM | 2 |  |  |  |  |
| O=C1C(c2ccc(Oc3ccccc3)cc2)=[N+]([O-])c2cc3c(cc21)OCO3 | 12.2 µM | 0.5 | 285 nM | 165 nM | 74 | 138 nM | 0.6 |  |  |
| O=C1C(c2ccc(CO)cc2)=[N+]([O-])c2ccccc21 | 39.5 µM |  |  | 3950 nM | 10 |  |  |  |  |
| COc1ccc2c(c1)C(=O)C(c1ccc(C)c(C)c1)=[N+]2[O-] | 26 µM | 1.2 | 142 nM | 37 nM | 702.7 | 178 nM | 0.3 | 980 | 148 µM |
| COc1ccc2c(c1)[N+]([O-])=C(c1ccc(Cl)cc1)C2=O | 10.4 µM |  |  | 150 nM | 69 |  |  |  |  |
| CCN(CC)c1ccc(C2=[N+]([O-])c3ccc(OC)cc3C2=O)cc1 | 17.6 µM |  |  | 131 nM | 134 |  |  |  |  |
| O=C1C(c2ccc(Oc3ccccc3)cc2)=[N+]([O-])c2cc(OCc3ccccc3)ccc21 | 2.2 µM |  |  | 665 nM | 3.2 |  |  |  |  |
| COc1ccc2c(c1)C(=O)C(c1ccc(-c3ccc(Cl)cc3)cc1)=[N+]2[O-] | 12.1 µM |  |  | 630 nM | 19 |  |  |  |  |
| COC(=O)c1ccc2c(c1)[N+]([O-])=C(c1ccc(OC)cc1)C2=O | 40.2 µM |  |  | 206 nM | 194.9 |  |  |  |  |
| COc1ccc2c(c1)C(=O)C(c1cccc(Cl)c1)=[N+]2[O-] | 5.2 µM | 0.7 | 139 nM | 21 nM | 248 | 96 nM | 0.2 | 688 | 64 µM |
| O=C1C(c2ccccc2)=[N+]([O-])c2cc3c(cc21)OCO3 |  |  |  | 12700 nM |  |  |  |  |  |
| O=C1C(c2ccc(Cl)c(Cl)c2)=[N+]([O-])c2cc3c(cc21)OCO3 | 7.4 µM |  |  | 195 nM | 38.1 |  |  |  |  |
| COc1ccc(C2=[N+]([O-])c3cc(Cl)ccc3C2=O)cc1 | 22.2 µM |  |  | 191 nM | 116.5 |  |  |  |  |
| COc1ccc(C2=[N+]([O-])c3cc(C)ccc3C2=O)cc1 | 14.9 µM |  |  | 198 nM | 75 |  |  |  |  |
| COc1ccc2c(c1)C(=O)C(c1ccc(C(F)(F)F)cc1)=[N+]2[O-] | 11.7 µM | 3.8 | < 0.5 nM | 43 nM | 273 | 1.9 nM | 86 | >220 | 110 µM |
| COc1ccc2cc(C3=[N+]([O-])c4ccccc4C3=O)ccc2c1 | 15.3 µM |  |  |  |  |  |  | 2589 | 233 µM |
| COc1ccc(C2=[N+]([O-])c3ccc(OC)cc3C2=O)c(C)c1 | 0.3 µM |  |  | 1040 nM | 0.3 |  |  |  |  |
| COc1ccc2c(c1)C(=O)C(c1ccsc1)=[N+]2[O-] | 12.3 µM |  |  | 270 nM | 45.5 |  |  |  |  |
| COc1ccc2c(c1)C(=O)C(c1ccc(OC)c(C)c1)=[N+]2[O-] | > 33.6 µM |  |  | 44 nM | >764 |  |  |  |  |
| COc1ccc2c(c1)C(=O)C(c1ccc(C(C)(C)C)cc1)=[N+]2[O-] | 11 µM |  |  | 204 nM | 53.9 |  |  |  |  |
| COc1ccc2cc(C3=[N+]([O-])c4cc(OCc5ccccc5)ccc4C3=O)ccc2c1 |  |  |  | 730 nM |  |  |  |  |  |
| O=C1C(c2ccc(Cl)c(C(F)(F)F)c2)=[N+]([O-])c2ccccc21 | 2 µM |  |  | 1040 nM | 1.9 |  |  |  |  |
| Cc1ccc(C2=[N+]([O-])c3ccccc3C2=O)cc1 | 15 µM |  |  | 1770 nM | 8.5 |  |  |  |  |

| SMILES | CC50 at 48 h [1] | Ratio IC50 [2] | IC50 [3] | IC50 [4] | Ratio CC50/IC50 [5] | IC50 [6] | Ratio IC50 [7] | Ratio CC50/IC50 [8] | CC50 at 72 h [9] |
| --- | --- | --- | --- | --- | --- | --- | --- | --- | --- |
| COc1ccc2c(c1)C(=O)C(c1cc(OC)c3ccccc3c1)=[N+]2[O-] | 14.4 µM |  |  | 135 nM | 107 |  |  |  |  |
| COc1ccc2c(c1)C(=O)C(c1ccc(Cl)c(Cl)c1)=[N+]2[O-] | 8.1 µM |  |  | 100 nM | 81 |  |  |  |  |
| CCC1=[N+]([O-])c2cc3c(cc2C1=O)OCO3 | 59 µM |  |  | 3560 nM | 16 |  |  |  |  |
| COc1ccc(C2=[N+]([O-])c3cc(OC)ccc3C2=O)cc1 | 8.8 µM |  |  | 106 nM | 83.3 |  |  |  |  |
| O=C1C(c2ccc([N+](=O)[O-])cc2)=[N+]([O-])c2ccccc21 | 2.8 µM |  |  | 56 nM |  |  |  |  |  |
| COc1cc2c(cc1OC)[N+]([O-])=C(c1ccc(C)cc1)C2=O |  |  |  | 265 nM |  |  |  |  |  |
| O=C1C(c2ccc(F)cc2)=[N+]([O-])c2ccccc21 | 8.7 µM |  |  | 120 nM | 72.5 |  |  |  |  |
| O=C1C(c2ccc(Cl)cc2)=[N+]([O-])c2ccccc21 | 17.8 µM |  |  | 272 nM | 66 |  |  |  |  |
| O=C1C(c2ccc(Cl)cc2)=[N+]([O-])c2cc(C(F)(F)F)ccc21 | 3.1 µM |  |  | 186 nM | 16.5 |  |  |  |  |
| O=C1C(c2ccc(F)cc2)=[N+]([O-])c2cc3c(cc21)OCO3 |  |  |  | 1710 nM |  |  |  |  |  |
| COc1ccc2c(c1)C(=O)C(c1ccc(NC(C)=O)cc1)=[N+]2[O-] | 7.4 µM |  |  | 400 nM | 18.5 |  |  |  |  |
| CCc1ccc(C2=[N+]([O-])c3ccccc3C2=O)cc1 | > 39.8 µM |  |  | 2750 nM | >14 |  |  |  |  |
| COc1ccc2c(c1)C(=O)C(c1ccc(N)cc1)=[N+]2[O-] | 12.7 µM |  |  | 24 nM | 528 |  |  |  |  |
| COc1ccc(C2=[N+]([O-])c3ccc(OC)cc3C2=O)cc1 | > 35.3 µM | 0.2 | 82 nM | 40 nM | >882 | 16 nM | 0.5 | 10658 | 874 µM |
| COc1ccc2c(c1)C(=O)C(c1ccc(OC(F)(F)F)cc1)=[N+]2[O-] | 8.3 µM | 2.7 | 30 nM | 20 nM | 415 | 81 nM | 0.7 |  | 11 µM |
| COc1ccc(C2=[N+]([O-])c3cc(OC(F)(F)F)ccc3C2=O)cc1 | 11.7 µM | 5.3 | 21 nM | 133 nM | 88.1 | 112 nM | 6.3 |  | 16 µM |
| COc1ccc2c(c1)C(=O)C(c1ccc(Cl)cc1Cl)=[N+]2[O-] | > 31 µM |  |  | 227 nM | >136 |  |  |  |  |
| COc1ccc2c(c1)C(=O)C(c1ccccc1Cl)=[N+]2[O-] |  |  |  | 1130 nM |  |  |  |  |  |
| COc1ccc(C2=[N+]([O-])c3cc(C(F)(F)F)ccc3C2=O)cc1 | 7.9 µM |  |  | 135 nM | 58.8 |  |  |  |  |
| COc1ccc(C2=[N+]([O-])c3cc([N+](=O)[O-])ccc3C2=O)cc1 | 21.8 µM |  |  | 345 nM | 63.2 |  |  |  |  |
| COc1cc2c(cc1OC)[N+]([O-])=C(c1ccccc1)C2=O |  |  |  | 1890 nM |  |  |  |  |  |
| O=C1C(c2ccsc2)=[N+]([O-])c2cc(Cl)ccc21 | 4.9 µM |  |  | 130 nM | 38 |  |  |  |  |
| COc1ccc2c(c1)C(=O)C(c1ccc(Cl)c(C)c1)=[N+]2[O-] | 10.3 µM |  |  | 3 nM | 3425 |  |  |  |  |
| CC(C)CC1=[N+]([O-])c2ccccc2C1=O | 43.1 µM |  |  | > 4500 nM | <9 |  |  |  |  |
| COc1ccc2c(c1)C(=O)C(c1ccc(C(C)=O)cc1)=[N+]2[O-] | 40.2 µM |  |  | 256 nM |  |  |  |  |  |
| COc1ccc2cc(C3=[N+]([O-])c4cc5c(cc4C3=O)OCO5)ccc2c1 | 25.6 µM |  |  |  |  |  |  |  |  |
